Measured values from ChEMBL document CHEMBL3817843, “Understanding Oxadiazolothiazinone Biological Properties: Negative Inotropic Activity versus Cytochrome P450-Mediated Metabolism” (J Med Chem, 2016).

How the values were obtained:
Left cardiac atrium [1] = experiment: Negative inotropic activity in potassium depolarized guinea pig left atrium assessed as reduction in developed tension at 5 uM after 30 mins; assay type: functional, Cavia porcellus; set-up: scale not given: the % may be the effect or the level left
Left cardiac atrium [2] = experiment: Negative inotropic activity in potassium depolarized guinea pig left atrium assessed as reduction in developed tension after 30 mins; assay type: functional; details: Cavia porcellus, 0.5 h
How it was run: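 Guinea pig left atria electrically driven at 1 Hz. EC50 taken from log concentration−response curves by Litchfield and Wilcoxon probit analysis, n = 6−7. Not calculated when the maximum effect was below 50%.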

Right cardiac atrium = experiment: Negative chronotropic activity in potassium depolarized guinea pig right atrium assessed as reduction in atrial rate at 50 uM after 30 mins; assay type: functional, Cavia porcellus; set-up: scale not given: the % may be the effect or the level left
Aorta [3] = experiment: Vasorelaxant activity in potassium depolarized guinea pig aorta assessed as inhibition of calcium-induced contraction at 10^-4 M after 30 mins; assay type: functional, Cavia porcellus; set-up: scale not given: the % may be the effect or the level left
How it was run: (§1)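 Guinea pig aortic strips depolarized with K+ (80 mM). Calcium-induced contraction measured; inhibition expressed as percent change from control, n = 3−5.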

[4] = Relaxant activity in potassium depolarized guinea pig ileum longitudinal smooth muscle assessed as inhibition of calcium-induced contraction at 10^-5 M after 30 mins; assay type: functional, Cavia porcellus; set-up: scale not given: the % may be the effect or the level left
Left cardiac atrium [5] = experiment: Negative inotropic activity in potassium depolarized guinea pig left atrium assessed as reduction in developed tension at 10^-5 M after 30 mins; assay type: functional, Cavia porcellus; set-up: scale not given: the % may be the effect or the level left
Aorta [6] = experiment: Vasorelaxant activity in potassium depolarized guinea pig aorta assessed as inhibition of calcium-induced contraction at 50 uM after 30 mins; assay type: functional, Cavia porcellus; set-up: scale not given: the % may be the effect or the level left; how it was run: as §1
Left cardiac atrium [7] = experiment: Potency index, ratio of diltiazem EC50 to compound EC50 for negative inotropic activity against potassium depolarized guinea pig left atrium
[8] = Half life in human liver microsomes assessed as CYP-mediated compound degradation at 1 uM by LC-MS analysis
Left cardiac atrium [9] = experiment: Negative inotropic activity in potassium depolarized guinea pig left atrium assessed as reduction in developed tension at 10^-6 M after 30 mins; assay type: functional, Cavia porcellus; set-up: scale not given: the % may be the effect or the level left
[10] = Relaxant activity in potassium depolarized guinea pig ileum longitudinal smooth muscle assessed as inhibition of calcium-induced contraction at 0.05 uM after 30 mins; assay type: functional, Cavia porcellus; set-up: scale not given: the % may be the effect or the level left
[11] = Relaxant activity in potassium depolarized guinea pig ileum longitudinal smooth muscle assessed as inhibition of calcium-induced contraction after 30 mins; assay type: functional, tissue-based; details: Cavia porcellus, 0.5 h
Cytochrome P450 2C19 = Cytochrome P450 2C19 (Homo sapiens, UniProt P33261); experiment: Inhibition of CYP2C19 in human liver microsomes using (S)-mephenytoin as substrate after 40 mins by LC-MS analysis
Cytochrome P450 2D6 = Cytochrome P450 2D6 (Homo sapiens, UniProt P10635); experiment: Inhibition of CYP2D6 in human liver microsomes using dextromethorphan as substrate after 10 mins by LC-MS analysis
Liver microsome = experiment: Stability in human liver microsomes at 1 uM after 2 to 60 mins by LC-MS analysis in absence of NADPH
Cytochrome P450 1A2 = target: T1, Cytochrome P450 1A2 (Homo sapiens, UniProt P05177); experiment: Inhibition of CYP1A2 in human liver microsomes using phenacetin as substrate after 30 mins by LC-MS analysis
T1 sequence (P05177 whole entry): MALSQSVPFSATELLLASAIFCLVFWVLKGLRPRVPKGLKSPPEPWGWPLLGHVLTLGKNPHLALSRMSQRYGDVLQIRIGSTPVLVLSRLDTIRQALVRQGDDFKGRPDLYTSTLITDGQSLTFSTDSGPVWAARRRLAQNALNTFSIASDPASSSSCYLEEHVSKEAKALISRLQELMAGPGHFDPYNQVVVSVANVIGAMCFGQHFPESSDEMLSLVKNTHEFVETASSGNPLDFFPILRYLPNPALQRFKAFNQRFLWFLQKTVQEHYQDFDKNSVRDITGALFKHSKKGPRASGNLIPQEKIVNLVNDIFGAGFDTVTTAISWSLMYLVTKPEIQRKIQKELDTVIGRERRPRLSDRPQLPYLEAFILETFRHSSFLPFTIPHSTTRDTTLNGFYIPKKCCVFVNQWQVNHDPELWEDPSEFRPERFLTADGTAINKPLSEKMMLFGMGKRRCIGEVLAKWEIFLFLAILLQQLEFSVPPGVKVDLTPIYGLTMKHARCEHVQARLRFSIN

Cytochrome P450 2C9 = Cytochrome P450 2C9 (Homo sapiens, UniProt P11712); experiment: Inhibition of CYP2C9 in human liver microsomes using tolbutamide as substrate after 20 mins by LC-MS analysis
in vitro = details: human, liver microsomes

Sequence of Cytochrome P450 2C9 (P11712 whole entry): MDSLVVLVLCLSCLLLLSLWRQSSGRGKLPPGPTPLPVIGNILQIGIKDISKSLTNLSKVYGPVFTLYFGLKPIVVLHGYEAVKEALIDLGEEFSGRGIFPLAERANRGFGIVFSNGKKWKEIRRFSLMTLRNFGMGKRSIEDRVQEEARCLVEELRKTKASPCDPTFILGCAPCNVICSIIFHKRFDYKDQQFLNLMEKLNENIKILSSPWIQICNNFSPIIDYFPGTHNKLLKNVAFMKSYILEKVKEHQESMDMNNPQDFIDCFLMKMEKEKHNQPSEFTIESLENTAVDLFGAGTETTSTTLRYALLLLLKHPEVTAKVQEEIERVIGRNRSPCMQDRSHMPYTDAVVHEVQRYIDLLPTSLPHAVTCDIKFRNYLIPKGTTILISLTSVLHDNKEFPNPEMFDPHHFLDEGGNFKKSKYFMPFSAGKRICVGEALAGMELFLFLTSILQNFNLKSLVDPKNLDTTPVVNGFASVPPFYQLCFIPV
Sequence of Cytochrome P450 2D6 (P10635 whole entry): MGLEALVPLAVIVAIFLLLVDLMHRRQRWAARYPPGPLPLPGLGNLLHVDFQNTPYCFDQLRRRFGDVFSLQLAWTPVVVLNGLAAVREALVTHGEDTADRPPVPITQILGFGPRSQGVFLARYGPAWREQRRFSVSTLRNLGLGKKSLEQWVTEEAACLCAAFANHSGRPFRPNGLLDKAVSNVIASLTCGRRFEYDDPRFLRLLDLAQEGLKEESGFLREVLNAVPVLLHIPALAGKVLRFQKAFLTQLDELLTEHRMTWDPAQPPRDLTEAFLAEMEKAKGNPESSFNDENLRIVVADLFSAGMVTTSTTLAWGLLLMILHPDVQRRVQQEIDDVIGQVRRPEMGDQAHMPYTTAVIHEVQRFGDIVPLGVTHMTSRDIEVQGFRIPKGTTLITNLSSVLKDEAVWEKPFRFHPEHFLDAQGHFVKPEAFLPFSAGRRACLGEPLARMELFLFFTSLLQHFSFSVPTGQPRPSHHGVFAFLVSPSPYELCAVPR
Sequence of Cytochrome P450 2C19 (P33261 whole entry): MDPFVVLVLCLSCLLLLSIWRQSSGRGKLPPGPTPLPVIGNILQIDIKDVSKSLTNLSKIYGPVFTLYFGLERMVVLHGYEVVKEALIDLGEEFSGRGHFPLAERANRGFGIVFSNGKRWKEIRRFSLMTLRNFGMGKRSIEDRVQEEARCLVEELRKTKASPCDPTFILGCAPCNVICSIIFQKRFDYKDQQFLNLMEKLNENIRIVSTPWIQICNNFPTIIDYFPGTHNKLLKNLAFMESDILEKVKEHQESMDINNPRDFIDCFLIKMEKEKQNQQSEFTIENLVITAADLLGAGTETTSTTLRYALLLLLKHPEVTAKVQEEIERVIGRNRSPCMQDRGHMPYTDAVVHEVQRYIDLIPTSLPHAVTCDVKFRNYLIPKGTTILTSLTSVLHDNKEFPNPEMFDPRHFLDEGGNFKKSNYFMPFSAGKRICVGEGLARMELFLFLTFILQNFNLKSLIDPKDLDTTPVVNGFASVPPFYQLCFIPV

Structure (SMILES)	Activity (Left cardiac atrium [1]) [%]	EC50 (Left cardiac atrium [2]) [nM]	Activity (Right cardiac atrium) [%]	Activity (Aorta [3]) [%]	Activity [4] [%]	Activity (Left cardiac atrium [5]) [%]	Activity (Aorta [6]) [%]	Ratio EC50 (Left cardiac atrium [7])	half-life at 1 µM [8] [min]	Activity (Left cardiac atrium [9]) [%]	Activity [10] [%]	IC50 [11] [nM]	IC50 (Cytochrome P450 2C19) [nM]	IC50 (Cytochrome P450 2D6) [nM]	Stability (Liver microsome)	IC50 (Cytochrome P450 1A2) [nM]	IC50 (Cytochrome P450 2C9) [nM]	microsomal CLint at 1 µM (in vitro) [µL/min/mg]
CCOC1(c2cccc(OC)c2)SC=C(C)n2c1noc2=O (stereo not drawn)	71	38	2	31	43	–	–	–	–	–	–	–	–	–	–	–	–	–
CC1=CSC(O)(c2ccccc2)c2noc(=O)n21 (stereo not drawn)	–	230	14	–	–	95	4	3.4	–	–	–	–	–	–	–	–	–	–
CCOC1(c2ccc(OC)cc2)SC=C(C)n2c1noc2=O (stereo not drawn)	–	22	3	29	–	–	–	–	6	76	86	17	2500	12500	Stable	5200	13600	278
